As usually defined, the MIC80 is an inhibitory concentration at the 80% level, which refers to growth in some studies and to a panel of isolates in others. Read a high MIC80 as lower susceptibility.

Structures are written as SMILES. Values after ≈ are worked out from the molar mass of the structure shown.

The test concerns Trichophyton rubrum. In words: Antifungal activity against Trichophyton rubrum incubated at 35 degC for 72 hrs by NCCLS based microbroth dilution method. The test is classed as functional. Summed up: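 Broth microdilution in 96-well plates per NCCLS; compounds dissolved in DMSO, serially diluted in growth medium, inoculated, incubated at 35 °C, read at 72 h for T. rubrum. MIC80 taken as first well with ~80% growth reduction versus drug-free well. Fluconazole, itraconazole, voriconazole, omoconazole and amphotericin B as positive controls. Tests run three times; mean of replicates reported.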
The molecule `C/C(=C(/OCCCOc1ccc(C)cc1)c1ccc(F)cc1F)n1cncn1.O=[N+]([O-])O` displayed an MIC80 of 2.5 µg/mL.

In turn, `C/C(=C(/OCCCCOc1c(Cl)cc(Cl)cc1Cl)c1ccc(F)cc1F)n1cncn1.O=[N+]([O-])O` showed an MIC80 of more than 20 µg/mL.

For `C[C@@H](c1ncncc1F)[C@](O)(Cn1cncn1)c1ccc(F)cc1F` [VORICONAZOLE], the MIC80 turned out to be 0.0625 µg/mL (≈ 0.179 µM).

The molecule `C/C(=C(/OCCCOc1ccc(Br)cc1)c1ccc(F)cc1F)n1cncn1.O=[N+]([O-])O` returned an MIC80 of 0.25 µg/mL.

For `C/C(=C(/OCCCCOc1ccc(C)cc1)c1ccc(F)cc1F)n1cncn1.O=[N+]([O-])O`, the MIC80 is 0.2 µg/mL.

`C[C@@H]1[C@H](O)[C@@H](C)/C=C/C=C/C=C/C=C/C=C/C=C/C=C/[C@H](O[C@@H]2O[C@H](C)[C@@H](O)[C@H](N)[C@@H]2O)C[C@@H]2O[C@](O)(C[C@@H](O)C[C@@H](O)[C@H](O)CC[C@@H](O)C[C@@H](O)CC(=O)O[C@H]1C)C[C@H](O)[C@H]2C(=O)O` [AMPHOTERICIN B] had an MIC80 of 2 µg/mL (≈ 2.16 µM).

The molecule `C/C(=C(/OCCCCOc1ccc(Br)cc1)c1ccc(F)cc1F)n1cncn1.O=[N+]([O-])O` came in with an MIC80 of 0.05 µg/mL.

For `C/C(=C(/OCCCCOc1ccc(F)cc1)c1ccc(F)cc1F)n1cncn1.O=[N+]([O-])O`, the MIC80 is 0.025 µg/mL.

`C/C(=C(/OCCCCOc1ccc(Cl)cc1Cl)c1ccc(F)cc1F)n1cncn1.O=[N+]([O-])O` yielded an MIC80 of 2 µg/mL.

As to `C/C(=C(/OCCCCOc1ccccc1Cl)c1ccc(F)cc1F)n1cncn1.O=[N+]([O-])O`, the MIC80 was determined as 0.1 µg/mL.

Molecule `C/C(=C(/OCCCCOc1ccc(Cl)cc1)c1ccc(F)cc1F)n1cncn1.O=[N+]([O-])O` gave an MIC80 of 0.0625 µg/mL.

The molecule `CCC(C)n1ncn(-c2ccc(N3CCN(c4ccc(OCC5COC(Cn6cncn6)(c6ccc(Cl)cc6Cl)O5)cc4)CC3)cc2)c1=O` (stereo not given) [ITRACONAZOLE] came in with an MIC80 of 0.125 µg/mL (≈ 0.177 µM).

On to `C/C(=C(/OCCCCCCOc1ccc(Cl)cc1)c1ccc(F)cc1F)n1cncn1.O=[N+]([O-])O`, for which the MIC80 amounted to 2.5 µg/mL.

`C/C(=C(/OCCCOc1ccc(Cl)cc1)c1ccc(F)cc1F)n1cncn1.O=[N+]([O-])O` registered an MIC80 of 0.125 µg/mL.

For `C/C(=C(/OCCOc1ccc(Cl)cc1)c1ccc(F)cc1F)n1cncn1.O=[N+]([O-])O`, the MIC80 turned out to be 0.2 µg/mL.

`C/C(=C(/OCCCOc1ccc(F)cc1)c1ccc(F)cc1F)n1cncn1.O=[N+]([O-])O` showed an MIC80 of 0.1 µg/mL.

`C/C(=C(/OCCCCCOc1ccc(Cl)cc1)c1ccc(F)cc1F)n1cncn1.O=[N+]([O-])O`: the MIC80 was 0.25 µg/mL.

`C/C(=C(/OCCCCOc1cccc(Cl)c1)c1ccc(F)cc1F)n1cncn1.O=[N+]([O-])O` yielded an MIC80 of 0.025 µg/mL.

The molecule `OC(Cn1cncn1)(Cn1cncn1)c1ccc(F)cc1F` [FLUCONAZOLE] registered an MIC80 of 4 µg/mL (≈ 13.1 µM).

In turn, `C/C(=C(/OCCOc1ccc(Cl)cc1)c1ccc(Cl)cc1Cl)n1ccnc1` [OMOCONAZOLE] gave an MIC80 of 0.1 µg/mL (≈ 0.236 µM).

For the origin of these results see ChEMBL document CHEMBL2046374, “Synthesis and biological evaluation of vinyl ether-containing azole derivatives as inhibitors of Trichophyton rubrum” (2012).
